The values below come from publication PMC6682041 (ACS Omega, 2019).

One may read the inhibition as how much of the control response was suppressed. For orientation: Ki means a dissociation constant, usually derived from enzyme kinetics or from competition with a known ligand. The IC50 is the concentration at which inhibition is half-maximal.

Experiment [1] has as its target Aβ25–35 (Homo sapiens, UniProt P05067). The experiment is described as follows: Self-induced Aβ25–35 aggregation inhibition assay. It is filed as biochemical. Conditions: read-out: inhibition of self-induced Aβ25–35 aggregation. The essentials:
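Aβ25–35 was lyophilized from HFIP, taken to a 0.4 mM stock in 65% acetonitrile and diluted 2-fold in 69 mM phosphate pH 7.0. Test compound (0.2, 2, 20 µM) or reference inhibitor (10 µM) was added, then 24 h at 4 °C. ThT (25 µM, glycine–NaOH pH 8.5) was added, with 5 min before reading ex 446/em 490 nm. %inhibition = 100 − (Fi/Fc × 100); mean ± SD, n=3.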

Experiment [2] concerns the target T1, electric eel AChE (Electrophorus electricus, UniProt O42275). The experiment is described as follows: Enzyme kinetics of AChE inhibition. Conditions: for AChE inhibition type: determined by the Lineweaver–Burk plot. It is filed as biochemical. The essentials:
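Electric eel AChE (0.36 U/mL solution) was preincubated 15 min at RT with the test compound (0.5–10 µM, from 10% DMSO) in sodium phosphate buffer pH 8.0. DTNB and acetylthiocholine (0.1, 0.3, 0.6 […]) were then added, with 10 min at RT and A412 read. Run in triplicate. Inhibition type came from Lineweaver–Burk plots and Ki from Dixon plots.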

Experiment [3] has as its target T2, human recombinant β-secretase (BACE1) (Homo sapiens, UniProt P56817). The experiment is described as follows: BACE1 enzyme inhibition assay. It counts as biochemical.
Experiment [4] deals with T3, horse serum BChE (Equus caballus, UniProt P81908). The experiment is described as follows: Cholinesterase enzyme inhibition assay. It counts as biochemical.
T3 sequence (P81908 whole entry): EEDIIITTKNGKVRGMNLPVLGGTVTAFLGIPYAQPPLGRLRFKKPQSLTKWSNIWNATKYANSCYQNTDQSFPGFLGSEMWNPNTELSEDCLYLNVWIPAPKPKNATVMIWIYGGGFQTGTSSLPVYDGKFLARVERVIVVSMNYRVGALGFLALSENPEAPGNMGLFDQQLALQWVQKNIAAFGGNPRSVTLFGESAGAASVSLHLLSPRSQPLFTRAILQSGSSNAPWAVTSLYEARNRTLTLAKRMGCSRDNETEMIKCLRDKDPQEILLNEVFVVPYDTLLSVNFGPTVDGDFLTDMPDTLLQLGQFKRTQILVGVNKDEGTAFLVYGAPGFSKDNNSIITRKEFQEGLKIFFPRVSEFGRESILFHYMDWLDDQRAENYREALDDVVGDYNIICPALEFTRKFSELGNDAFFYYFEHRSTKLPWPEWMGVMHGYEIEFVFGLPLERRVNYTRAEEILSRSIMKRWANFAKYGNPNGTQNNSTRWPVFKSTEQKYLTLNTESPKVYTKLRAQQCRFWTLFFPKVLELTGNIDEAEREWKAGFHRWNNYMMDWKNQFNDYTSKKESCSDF
In experiment [5] the target is T2, human recombinant β-secretase (BACE1). In words: Enzyme kinetics of BACE1 inhibition. It is filed as biochemical. Conditions: for BACE1 inhibition type: determined by the Lineweaver–Burk plot. The essentials:
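FRET kit using human recombinant β-secretase (1.0 U/mL solution) in assay buffer pH 4.5. The test compound (0.625–5 µM) was mixed with substrate at 250, 375 or 750 nM and incubated 60 min at RT in the dark. Fluorescence was read at ex 545/em 585 nm, and inhibition taken from the 0 to 60 min change versus control. Lineweaver–Burk plots gave the mechanism; Dixon plots gave Ki.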

Experiment [6] addresses human recombinant GSK-3β (Homo sapiens, UniProt P49841). In words: biochemical.
Experiment [7] has as its target T3, horse serum BChE. In words: Enzyme kinetics of BChE inhibition. It is filed as biochemical. Particulars: for BChE inhibition type: determined by the Lineweaver–Burk plot. The essentials: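 Horse serum BChE (0.36 U/mL solution) was preincubated 15 min at RT with the test compound (1.25–10 µM, from 10% DMSO) in sodium phosphate buffer pH 8.0. Reaction started with DTNB plus butyrylthiocholine (0.1, 0.3, 0.6 […]), then 10 min at RT and A412 read. Run in triplicate. Lineweaver–Burk plots gave the inhibition mode; Dixon plots gave Ki.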

Experiment [8] addresses T1, electric eel AChE. The experiment is described as follows: Cholinesterase enzyme inhibition assay. It is filed as biochemical. The essentials: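 Electric eel AChE, added as a 0.36 U/mL solution, was preincubated 15 min at room temperature in sodium phosphate buffer (pH 8.0) with test compound dissolved in 10% DMSO. DTNB and […] substrate were then added, with a further 10 min at room temperature. Absorbance was read at 412 nm, in triplicate. % inhibition = (1 − T/C) × 100; IC50 from the log dose–inhibition curve.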

Sequence of human recombinant GSK-3β (P49841 whole entry): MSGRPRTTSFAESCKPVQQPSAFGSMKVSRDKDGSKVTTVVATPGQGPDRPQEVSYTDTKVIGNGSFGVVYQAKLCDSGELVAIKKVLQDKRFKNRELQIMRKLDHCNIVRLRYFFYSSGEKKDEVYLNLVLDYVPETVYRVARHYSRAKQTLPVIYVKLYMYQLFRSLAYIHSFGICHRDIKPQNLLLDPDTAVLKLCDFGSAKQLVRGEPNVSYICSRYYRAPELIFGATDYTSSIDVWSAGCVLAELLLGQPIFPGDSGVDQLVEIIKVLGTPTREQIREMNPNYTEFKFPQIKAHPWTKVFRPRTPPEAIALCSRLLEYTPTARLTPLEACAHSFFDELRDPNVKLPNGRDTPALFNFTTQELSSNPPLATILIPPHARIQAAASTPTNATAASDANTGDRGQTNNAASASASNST
T2 sequence (P56817 46-501): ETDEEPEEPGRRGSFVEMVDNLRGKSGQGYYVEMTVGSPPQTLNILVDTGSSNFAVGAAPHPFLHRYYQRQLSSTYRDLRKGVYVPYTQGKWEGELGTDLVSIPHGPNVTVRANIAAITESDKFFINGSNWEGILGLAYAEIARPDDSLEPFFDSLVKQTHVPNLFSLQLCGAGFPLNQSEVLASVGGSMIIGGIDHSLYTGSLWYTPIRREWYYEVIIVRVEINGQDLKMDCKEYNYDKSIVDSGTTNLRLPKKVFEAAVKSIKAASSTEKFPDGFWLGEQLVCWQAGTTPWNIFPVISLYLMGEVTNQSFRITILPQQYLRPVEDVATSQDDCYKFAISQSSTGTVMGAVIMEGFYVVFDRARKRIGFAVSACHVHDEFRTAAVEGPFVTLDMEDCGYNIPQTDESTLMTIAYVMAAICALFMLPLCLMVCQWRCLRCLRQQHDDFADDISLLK
T1 sequence (O42275 24-633): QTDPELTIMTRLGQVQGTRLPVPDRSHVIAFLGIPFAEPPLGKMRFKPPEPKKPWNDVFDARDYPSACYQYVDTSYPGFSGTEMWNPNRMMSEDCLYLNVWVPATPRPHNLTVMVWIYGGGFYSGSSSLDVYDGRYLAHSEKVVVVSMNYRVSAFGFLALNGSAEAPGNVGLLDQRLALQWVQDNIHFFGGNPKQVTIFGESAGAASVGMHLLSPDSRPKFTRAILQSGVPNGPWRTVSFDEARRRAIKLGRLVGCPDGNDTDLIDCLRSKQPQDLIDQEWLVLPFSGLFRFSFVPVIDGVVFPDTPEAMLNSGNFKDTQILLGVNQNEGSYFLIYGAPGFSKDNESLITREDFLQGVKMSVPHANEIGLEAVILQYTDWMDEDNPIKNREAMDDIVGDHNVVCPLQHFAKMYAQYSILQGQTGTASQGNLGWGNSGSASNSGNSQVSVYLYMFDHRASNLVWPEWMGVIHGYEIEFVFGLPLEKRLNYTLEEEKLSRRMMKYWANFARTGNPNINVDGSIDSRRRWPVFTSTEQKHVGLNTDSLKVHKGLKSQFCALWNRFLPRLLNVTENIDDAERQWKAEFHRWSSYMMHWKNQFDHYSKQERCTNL

Consider `Oc1c(O)c(Br)c(COCc2c(Br)c(O)c(O)c(Br)c2Br)c(Br)c1Br` [Compound 3, bis-(2,3,6-tribromo-4,5-dihydroxybenzyl) ether], for which the inhibition at 20 µM in experiment [1] is 58.5%. For the same molecule, the Ki was 0.64 µM in experiment [2], 1.24 µM in experiment [5] and 0.37 µM in experiment [7]. In addition, the AChE inhibition type entry in experiment [2] was “mixed”. Further, the IC50 in experiment [3] amounted to 2.32 ± 0.1 µM; in experiment [4], 4.03 ± 0.15 µM; in experiment [6], 56.5 ± 2.48 µM; in experiment [8], 2.66 ± 0.24 µM. For the same molecule, the BACE1 inhibition type entry in experiment [5] is “competitive”. Further, in experiment [7], the BChE inhibition type entry was “competitive”.
Consider `COc1cc(/C=C/C(=O)CC(=O)/C=C/c2ccc(O)c(OC)c2)ccc1O` [curcumin, reference compound], for which the inhibition at 10 µM in experiment [1] is 52.4%.
For `COCc1c(Br)c(O)c(O)c(Br)c1Br` [Compound 2, 2,3,6-tribromo-4,5-dihydroxybenzyl methyl ether], the inhibition at 20 µM in experiment [1] was determined as 56.7%. Moreover, the Ki in experiment [2] worked out at 0.71 µM; in experiment [5], 0.7 µM; in experiment [7], 0.51 µM. Moreover, in experiment [2], the AChE inhibition type entry is “mixed”. The IC50 in experiment [3] was 4.79 ± 0.82 µM; in experiment [4], 14.4 ± 0.27 µM; in experiment [6], 140 ± 15.1 µM; in experiment [8], 9.61 ± 0.35 µM. Further, the BACE1 inhibition type result in experiment [5] is recorded as “noncompetitive”. For the same molecule, the BChE inhibition type result in experiment [7] is recorded as “competitive”.
For the molecule `OCc1c(Br)c(O)c(O)c(Br)c1Br` [Compound 1, 2,3,6-tribromo-4,5-dihydroxybenzyl alcohol], the inhibition at 20 µM in experiment [1] worked out at 66.8%. In addition, the Ki in experiment [2] amounted to 0.58 µM; in experiment [5] it was 3.1 µM; in experiment [7] it was 1.15 µM. In addition, in experiment [2], the AChE inhibition type result is “mixed”. Besides, the IC50 came to 5.16 ± 0.6 µM in experiment [3], 8.95 ± 2.18 µM in experiment [4], 229 ± 12.1 µM in experiment [6] and 7.31 ± 0.25 µM in experiment [8]. The BACE1 inhibition type entry in experiment [5] is reported as “noncompetitive”. Further, in experiment [7], the BChE inhibition type entry is “competitive”.
With `O=c1cc(-c2ccc(O)c(O)c2)oc2cc(O)cc(O)c12` [luteolin, reference compound], the IC50 in experiment [6] was 5.42 ± 0.19 µM.
For `COc1ccc2cc3[n+](cc2c1OC)CCc1cc2c(cc1-3)OCO2` [berberine, reference compound], in experiment [8], the IC50 amounted to 1.17 ± 0.09 µM.
